From ChEMBL document CHEMBL1123449, “9,11-Epoxy-9-homo-14-oxaprosta-5-enoic acid derivatives. Novel inhibitors of fatty acid cyclooxygenase” (J Med Chem, 1986)

Legend:
Homo sapiens [1] = organism: Homo sapiens; assay: In vitro inhibition of arachidonic acid induced platelet aggregation of human platelet-rich plasma; format: functional; conditions: read-out: I50
How it was run: (§1)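 Aggregation of human platelet-rich plasma triggered with arachidonic acid at 800 μM. The method follows an earlier report, and the value is given as I50.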

Homo sapiens [2] = organism: Homo sapiens; assay: In vitro ability to inhibit adenosine diphosphate induced platelet aggregation (ADPIPA) of human platelet-rich plasma (PRP), and I50 value was reported from single determination.; format: functional, organism-based; conditions: read-out: I50
Homo sapiens [3] = organism: Homo sapiens; assay: In vitro ability to inhibit adenosine diphosphate induced platelet aggregation (ADPIPA) of human platelet-rich plasma (PRP); format: functional; conditions: read-out: I50
Homo sapiens [4] = organism: Homo sapiens; assay: In vitro ability to inhibit arachidonic acid induced platelet aggregation (AAIPA) of human platelet-rich plasma (PRP); format: functional; how it was run: as §1
Homo sapiens [5] = organism: Homo sapiens; assay: In vitro ability to cause dose dependent inhibition of arachidonic acid (AA) conversion to PGE-2; format: functional; conditions: read-out: I50
How it was run: (§2)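 Compound incubated with platelet lysate at several concentrations. Read-out is inhibition of arachidonic acid conversion to TXA2, measured as TXB2 production, and to PGE2. The value is given as I50.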

Homo sapiens [6] = organism: Homo sapiens; assay: In vitro ability to cause dose dependent inhibition of arachidonic acid (AA) conversion to thromboxane A2 (TXA2 ); format: functional; conditions: read-out: I50; how it was run: as §2

CCC/C=C\COCC1C2CCC(O2)C1C/C=C\CCCC(=O)O (stereo not drawn)
IC50 (Homo sapiens [1]; Homo sapiens, Plasma): 3.3 µM

CCCCCCCO[C@@H]1C2CCC(O2)[C@@H]1C/C=C\CCCC(=O)O (stereo partly drawn)
IC50 (Homo sapiens [1]; Homo sapiens, Plasma): 340 µM

CCCCCCCO[C@H]1C2CCC(O2)[C@@H]1C/C=C\CCCC(=O)O (stereo partly drawn)
IC50 (Homo sapiens [1]; Homo sapiens, Plasma): 120 µM

CCCCCOCCC1C2CCC(O2)C1C/C=C\CCCC(=O)O (stereo not drawn)
IC50 (Homo sapiens [1]; Homo sapiens, Plasma): 105 µM

CCC/C=C/COCC1C2CCC(O2)C1C/C=C\CCCC(=O)O (stereo not drawn)
IC50 (Homo sapiens [1]; Homo sapiens, Plasma): 0.3 µM

COCC1C2CCC(O2)C1C/C=C\CCCC(=O)O (stereo not drawn)
IC50 (Homo sapiens [1]; Homo sapiens, Plasma): 22 µM

CC/C=C/CCOCC1C2CCC(O2)C1C/C=C\CCCC(=O)O (stereo not drawn)
IC50 (Homo sapiens [1]; Homo sapiens, Plasma): 0.5 µM

CCCCC[C@H](O)/C=C/[C@H]1C2CCC(O2)[C@@H]1C/C=C\CCCC(=O)O (stereo partly drawn)
IC50 (Homo sapiens [1]; Homo sapiens, Plasma): 0.3 µM
IC50 (Homo sapiens [2]): 1.6 µM

CCCCC[C@H](O)/C=C/[C@@H]1C2CCC(O2)[C@@H]1C/C=C\CCCC(=O)O (stereo partly drawn)
IC50 (Homo sapiens [3]): 300 µM

O=C(O)CCC/C=C\CC1C2CCC(O2)C1COCCCc1ccccc1 (stereo not drawn)
IC50 (Homo sapiens [1]; Homo sapiens, Plasma): 26 µM

O=C(O)CCCCC1CC2C3CCC(O3)C2CO1 (stereo not drawn)
IC50 (Homo sapiens [1]; Homo sapiens, Plasma): > 1000 µM

CCCC#CCOCC1C2CCC(O2)C1C/C=C\CCCC(=O)O (stereo not drawn)
IC50 (Homo sapiens [1]; Homo sapiens, Plasma): 0.2 µM

O=C(O)CCC/C=C\CC1C2CCC(O2)C1COCC1CCCCC1 (stereo not drawn)
IC50 (Homo sapiens [1]; Homo sapiens, Plasma): 165 µM

CCCCCCCCOCC1C2CCC(O2)C1C/C=C\CCCC(=O)O (stereo not drawn)
IC50 (Homo sapiens [1]; Homo sapiens, Plasma): 32 µM

C=CCOCC1C2CCC(O2)C1C/C=C\CCCC(=O)O (stereo not drawn)
IC50 (Homo sapiens [1]; Homo sapiens, Plasma): 6 µM

CCCCCCOC(C)C1C2CCC(O2)C1CC=CCCCC(=O)O (stereo not drawn)
IC50 (Homo sapiens [1]; Homo sapiens, Plasma): 14 µM

CCCCC(C)COCC1C2CCC(O2)C1C/C=C\CCCC(=O)O (stereo not drawn)
IC50 (Homo sapiens [1]; Homo sapiens, Plasma): 7.4 µM

CCCC[C@@H](O)/C=C/C1C2CCC(O2)C1C/C=C\CCCC(=O)O (stereo partly drawn)
AC50 (Homo sapiens [4]): 2.5 µM

CCCCCCOCC1C2CCC(O2)C1CCCCCCC(=O)O (stereo not drawn)
IC50 (Homo sapiens [1]; Homo sapiens, Plasma): 0.2 µM

CCCCCCOC[C@@H]1C2CCC(O2)[C@@H]1C/C=C\CCCC(=O)O (single isomer, unassigned; (-))
IC50 (Homo sapiens [1]): 38.5 µM

CCCCCCOC[C@@H]1C2CCC(O2)[C@H]1C/C=C\CCCC(=O)O (stereo in doubt; 1)
IC50 (Homo sapiens [3]): > 1000 µM
IC50 (Homo sapiens [1]): 0.5 µM
IC50 (Homo sapiens [5]; Homo sapiens): 3.8 µM
IC50 (Homo sapiens [5]): 6.3 µM
IC50 (Homo sapiens [6]): 6.3 µM

CCCCCCOC[C@@H]1C2CCC(O2)[C@H]1C/C=C\CCCC(=O)O (stereo in doubt; 9)
IC50 (Homo sapiens [1]): 25 µM

CCCCCCOC[C@@H]1C2CCC(O2)[C@@H]1C/C=C\CCCC(=O)O (stereo in doubt; 10)
IC50 (Homo sapiens [1]): 10 µM

CCCCCCOC[C@@H]1C2CCC(O2)[C@H]1C/C=C\CCCC(=O)O (stereo in doubt; 11)
IC50 (Homo sapiens [1]): 18 µM

CCCCCC(C)OCC1C2CCC(O2)C1C/C=C\CCCC(=O)O (stereo in doubt; form 1)
IC50 (Homo sapiens [1]): 23 µM

CCCCCC(C)OCC1C2CCC(O2)C1C/C=C\CCCC(=O)O (stereo in doubt; form 2)
IC50 (Homo sapiens [1]): 3.2 µM

CC(=O)Oc1ccccc1C(=O)O [ASPIRIN]
IC50 (Homo sapiens [1]; Homo sapiens, Plasma): 185 µM

COc1ccc2c(c1)c(CC(=O)O)c(C)n2C(=O)c1ccc(Cl)cc1 [INDOMETHACIN]
IC50 (Homo sapiens [1]; Homo sapiens, Plasma): 4 µM
